{"data": "Measured values gathered from unrelated publications", "target": "RAC-alpha serine/threonine-protein kinase (AKT1, Homo sapiens, UniProt P31749)", "note": "Lines come from different studies, so protocols differ."}
{"Compound": "CN(C)c1ncc(F)c(-c2cnn3ncccc23)n1", "assay": "binding", "conditions": "1 µM", "remaining binding [%]": 100}
{"Compound": "CN1CCN(c2cnc3c(C4CCN(C(=O)c5ccc(OC(F)(F)F)cc5N)CC4)ncnc3c2)CC1", "assay": "cell-free assay, competition with immobilised ligand", "conditions": "1 µM", "remaining binding [%]": 100}
{"Compound": "O=C(Nc1c[nH]nc1C(=O)NC1CCNCC1)c1cc(F)cc(F)c1", "assay": "binding, competition with immobilised ligand", "conditions": "1 µM", "remaining binding [%]": 92}
{"Compound": "COc1cnc(Nc2cccc(S(N)(=O)=O)c2)nc1N1CCN(c2ccccc2)CC1", "assay": "binding, competition with immobilised ligand", "conditions": "1 µM", "remaining binding [%]": 100}
{"Compound": "FC(F)(F)Oc1cccc(-c2cnc3ccc(-c4ccncc4)nn23)c1", "assay": "cell-free assay, competition with immobilised ligand", "conditions": "5 µM", "remaining binding [%]": 88}
{"Compound": "CCN1CCN(Cc2ccc(C(=O)Nc3ccc(C)c(Oc4ccc5c(c4)CC(=O)N5)c3)cc2C(F)(F)F)CC1", "assay": "binding, competition with immobilised ligand", "conditions": "1 µM", "remaining binding [%]": 94}
{"Compound": "CN(CCCC(F)(F)F)c1nccc(-c2cnn3ncccc23)n1", "assay": "binding", "conditions": "1 µM", "remaining binding [%]": 100}
{"Compound": "C[C@H](c1ccc(F)cc1)N(Cc1cccc(C(=O)O)c1)C(=O)c1cnc2ccccc2c1", "assay": "cell-free assay, competition with immobilised ligand", "conditions": "1 µM", "remaining binding [%]": 100}
{"Compound": "N[C@H]1CCN(c2nccc(-c3cnn4ncccc34)n2)C1", "assay": "binding", "conditions": "1 µM", "remaining binding [%]": 97}
{"Compound": "Cc1nc(Cc2cccc(C(F)(F)F)c2)sc1-c1ccc(C(N)=O)nc1", "assay": "cell-free assay, competition with immobilised ligand", "conditions": "1 µM", "remaining binding [%]": 82}
{"Compound": "C[C@@H]1CCN(c2nccc(-c3cnn4ncccc34)n2)C1", "assay": "binding", "conditions": "1 µM", "remaining binding [%]": 93}
{"Compound": "c1cncc(-c2cccc(Nc3nccc(NC4CCCCC4)n3)c2)c1", "assay": "binding, competition with immobilised ligand", "conditions": "10 µM", "remaining binding [%]": 71}
{"Compound": "CS(=O)(=O)N1CCCC(NC(=O)[C@H](CCC2CCCCC2)NC(=O)c2ccc(CNC(=O)c3cnc4ccccn34)cc2)C1 (stereo partly shown)", "assay": "cell-free assay, competition with immobilised ligand", "conditions": "0.1 µM", "remaining binding [%]": 100}
{"Compound": "O=C(c1ccc(Nc2ncc(Cl)c(-c3ccc(Cl)s3)n2)cc1)N1CCC(N2CCCC2)CC1", "assay": "binding, competition with immobilised ligand", "conditions": "1 µM", "remaining binding [%]": 100}
{"Compound": "O=C(NCc1ncc(C(F)(F)F)cc1Cl)c1ccc2c(c1)C1(CCS(=O)(=O)CC1)[C@@H](C1CC1)N2S(=O)(=O)c1ccc(F)cc1", "assay": "cell-free assay, competition with immobilised ligand", "conditions": "1 µM", "remaining binding [%]": 94}
{"Compound": "O=C(NCCCN1CCOCC1)c1ccc(Nc2ncc(Cl)c(-c3ccc(Cl)s3)n2)cc1", "assay": "binding, competition with immobilised ligand", "conditions": "1 µM", "remaining binding [%]": 100}
